This is an account of results in PubChem BioAssay AID1046 (PCMD, 2008).

Usually inhibition stands for the relative decrease from the control value, in per cent.

SMILES strings stand for the structures. Screen size: about 220,000 compounds; about 560 (0.25%) were called active. What follows is part of a selection rich in actives, with near analogues and random picks from the rest. Unmarked numbers belong to inactive results.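 The calls were made as follows: active = inhibition at or above 40%; inactive = inhibition below 40%.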

For this assay, the target named is Prothrombin (Homo sapiens) (UniProt P00734). As to the kind of experiment: human alpha-thrombin inhibitors, primary screen, counter-screen for coagulation protease inhibitor project, biochemical, 1536-well, fluorogenic AMC substrate (AID 1046).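 Also: 0% = enzyme with no compound and 100% = wells without enzyme.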 The note with it: Boc-VPR-AMC fluorogenic substrate cleavage, at 5 µM, hits give high values. Summed up:
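Test system: human alpha-thrombin; medium: pH 7.5 Tris-saline with Tween 20; times: reaction at room temperature; signal: AMC fluorescence at 355 nm excitation and 460 nm emission; also added: Boc-VPR-AMC substrate, 15 µM final; dosing: one concentration per compound, 5 µM, with 0.2% DMSO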
A general note: A counterscreen serves to expose hits that act by an unwanted route or on another target.
Turning to `COCCOC(=O)c1c(C)oc2cc(Br)c(OCC(N)=O)cc12`, the inhibition is -6.6%.
In the case of `CC(=O)OCCOCn1cnn2c(=O)c(Br)c(C)nc12` it was 0.26%; in that of `COc1cccc(NC(=O)C2CCCN2C(=O)OCc2ccccc2)c1` (stereo not drawn), -12.3%; in that of `CCc1nnc(NC(=O)CCC(=O)NCc2ccccc2OC)s1`, 2.56%.
The figure for `C/C(=C/C(=O)N1CCN(C)CC1)C(=O)O` is 103% (active); for `CCOC(=O)c1nnn2c3ccccc3c(=O)n(C)c12` it is -5.13%; for `CCOC(=O)C1CCN(c2c(Nc3cc(C)cc(C)c3)c(=O)c2=O)CC1` it is -1.29%.
The figure for `CCCC(=O)OCC(=O)Nc1cc(Cl)ccc1[N+](=O)[O-]` is -3.57%; for `O=C(c1cccc([N+](=O)[O-])c1)N1CCN(C(=O)c2ccco2)CC1` it is -2.02%.
On to `COC(=O)c1cccc(NC(=O)CN2CCC(NC(=O)c3cc(OC)c(OC)c(OC)c3)CC2)c1`, for which the inhibition was -1.04%.
For the compound `CCCCNS(=O)(=O)c1ccc2nc(SCC(=O)Nc3cc(C)cc(C)c3)[nH]c2c1`, the inhibition is -6.37%.
The figure for `CCOC(=O)C1CCN(c2ccc(C(=O)O)cc2[N+](=O)[O-])CC1` is -6.48%.
The figure for `CC(C)N1C(=O)N(c2ccccc2)C(C)(O)CC1(C)C` (stereo not drawn) is -4.92%; for `COC(=O)c1nc(NC(=O)c2ccc(C(C)(C)C)cc2)n[nH]1` it is 58.9% (active); for `O=C(CSc1ccc([N+](=O)[O-])cn1)Nc1ccc(N2CCOCC2)c(Cl)c1` it is -6.75%.
On to `Cc1c(C(=O)O)nnn1-c1nonc1N`, for which the inhibition is 2.29%.
In the case of `O=C(c1cccc(S(=O)(=O)N2CCCC2)c1)N(Cc1ccco1)C1CCS(=O)(=O)C1` (stereo not drawn) it was -1.64%; in that of `COCC1CCCN(Cc2cn[nH]c2-c2cc3ccccc3o2)C1` (stereo not drawn), -10.5%; in that of `O=C(Nc1cc2c3c(c1)C1CCCC1CN3CC1CCCC21)c1ccc([N+](=O)[O-])cc1` (stereo not drawn), 101% (active).
In the case of `Cc1cc(=O)[nH]c(S)c1C#N` it was -5%; in that of `Cc1cc(CO)nn1-c1ccc([N+](=O)[O-])cc1`, -4.29%; in that of `COc1ccc(N2CCN(C(=O)CNC(=O)c3ccc(C(C)(C)C)cc3)CC2)cc1`, 12.8%.
In the case of `CCN(C(=O)CSc1nnc2ccccn12)C1CCS(=O)(=O)C1` (stereo not drawn) it was 2.43%; in that of `CCOC(=O)C1(CCOC)CCN(Cc2ccc(C(=O)OC)cc2)CC1`, -3.33%; in that of `COc1ccc(-c2nn(C)c(=O)c3ccccc23)cc1CNC(=O)C1CCCCC1`, 70.8% (active).
Regarding `Cc1ccc2cc(C)c(N3CCC(C)CC3)nc2c1`, the inhibition is -2.54%.
The figure for `CN1CCN(C(=O)C2C3C=CC(C3)C2C(=O)O)CC1` (stereo not drawn) is -0.84%; for `Cc1nnc(SCC(=O)N2CCOCC2)[nH]c1=O` it is -2.64%.
In the case of `CCC(C)[C@@H](C(=O)N1CCNCC1)n1cc(CCCCN)nn1` (stereo partly drawn) it was -2.39%; in that of `Cn1nnc(NC(=O)CSc2ncn[nH]2)n1`, -4.19%; in that of `CCC(C(=O)Nc1ccc(C(C)C)cc1)c1ccccc1` (stereo not drawn), -7.56%.
The figure for `CCOC(=O)c1c(NC(=O)C(C)Sc2c[nH]c3ccccc23)sc2c1CCC2` (stereo not drawn) is 1.33%; for `O=S(=O)(c1cccc(C(F)(F)F)c1)N1CCN(c2cnccn2)CC1` it is 2.6%; for `CC1(C)CC(=O)c2cnc3nc4ccccc4n3c2C1` it is -14.5%.
On to `CCCN(CCC)c1c([N+](=O)[O-])c(=O)oc2ccccc12`, for which the inhibition was 0.93%.
The figure for `Cc1nc(Cl)c2oc3ccccc3c2n1` is 104% (active); for `C/C(=N\NC(=O)CSc1nc2ccccc2c(=O)n1-c1ccccc1C)c1cccs1` it is 0.36%; for `C=C(C)COc1ccc(-c2nc(N)ncc2-c2ccccc2OC)c(O)c1` it is -2.7%.
In the case of `CN(c1ccc(OCC(=O)NC2=NCCS2)cc1)S(=O)(=O)c1ccc(F)cc1` it was -4.51%.
In the case of `CCS(=O)(=O)N1Cc2ccccc2CC1C(=O)Nc1nc2ccc(F)cc2s1` (stereo not drawn) it was -4.77%; in that of `CC(C)(C)NC(=O)c1cccc(NC(=O)Cc2ccc(Br)cc2)c1`, -6.49%; in that of `CCCC(=O)n1nc(-c2ccccc2)nc1N`, 27.1%.
With `CCCN(CCC)S(=O)(=O)c1ccc(C(=O)NNC(=O)c2cc(OC)c(OC)c(OC)c2)cc1`, the inhibition was 2.82%.
As to `Cc1ccc(C)c(NC(=O)C2CCCN2C(=O)OC(C)(C)C)c1` (stereo not drawn), the inhibition was 1.35%.
The figure for `COc1cc(NC(=O)c2ccc(CNc3c(N4CCCC4)c(=O)c3=O)cc2)cc(OC)c1OC` is 3.4%; for `O=C(CSc1nc2c(cnn2-c2ccc(F)cc2)c(=O)[nH]1)N1CCCCCC1` it is 40.9% (active).
The figure for `Cc1ccc(S(=O)(=O)/N=C(/NC(=S)Nc2c(C)n(C)n(-c3ccccc3)c2=O)c2ccccc2)cc1` is 3.47%; for `Cc1ccc(NC(=S)NCCN2CCOCC2)cc1` it is -1.01%; for `CC(=O)NCCC(=O)Nc1nc(C)c(Cc2ccc3c(c2)OCO3)s1` it is -4.26%.
For the compound `Cc1ccc(C(=O)Nc2sc(Cc3ccc4c(c3)OCO4)c(C)c2C(N)=O)cc1`, the inhibition is 2.74%.
In the case of `COc1ccc(CNC(=O)CN(Cc2ccc(Cl)cc2)S(C)(=O)=O)cc1` it was -2.34%; in that of `COc1c(C)cc(C(=O)C2CCCN(S(=O)(=O)c3c(C)noc3C)C2)cc1C` (stereo not drawn), 41.9% (active); in that of `CC1CC(=O)Nc2ccccc2N1S(=O)(=O)c1cccs1` (stereo not drawn), -3.5%.
As to `Cn1cc(CN2CCCCC2c2ccccn2)c(-c2ccc3c(c2)OCCO3)n1` (stereo not drawn), the inhibition is -14.8%.
The figure for `c1ccc(CN=C2Nc3ccccc3CS2)nc1` is -2.61%; for `COC(=O)c1cc2c(N)c(C(=O)c3ccc(Cl)cc3)sc2nc1C(OC)OC` it is 3.67%; for `COC(=O)c1onc(-c2c(OC)cc(OC)cc2OC)c1C(=O)OC` it is 1.99%.
As for `CCC(=O)NCc1cc(-c2nn(C)c(=O)c3ccccc23)ccc1OC`, the inhibition is 2.19%.
In the case of `O=C(NC(=S)Nc1cc(C(F)(F)F)ccc1N1CCOCC1)c1ccc(-c2cccc(Cl)c2)o1` it was -10.3%; in that of `CC(=O)NC(NC(=S)Nc1c(C)n(C)n(-c2ccccc2)c1=O)C(Cl)(Cl)Cl` (stereo not drawn), -5.85%; in that of `O=C(CSc1nnnn1-c1ccc(O)cc1)c1ccc(F)cc1`, -1.4%.
The figure for `Cc1noc(C)c1S(=O)(=O)N1CCCC(C(=O)Nc2nccs2)C1` (stereo not drawn) is -1.5%.
Take `O=c1[nH]n(-c2ccc([N+](=O)[O-])cc2)c(=O)c2ccccc12`: the inhibition is -6.59%.
